“Also recorded” adds a separate entry of the source.
Legend:
[1] = format: in vivo, human
In short: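 Open-label single-dose study in 12 healthy volunteers. Each inhaled 1 mg test compound, with 99mTc surface-associated with the powder and blended with lactose, from a capsule dry-powder inhaler (60 L/min at 4 kPa). 81mKr ventilation and 57Co transmission scans were taken before dosing. Counts were corrected for decay, background and attenuation. Lung deposition was expressed as % of emitted dose (sum of lung, oropharynx, mouthwash, stomach and exhalation filter counts). Device and capsule residue was expressed as % of loaded dose. PI (outer/inner ratio) and sC/P were normalized to 81mKr.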

[2] = Phase I safety: laboratory tests; format: in vivo, human
In short: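 Healthy volunteers in single- and multiple-ascending inhaled-dose cohorts, randomized against placebo and blinded to investigator and subject. All dosed subjects were analysed. Change from baseline was assessed in vital signs, 12-lead ECG, spirometry and laboratory tests. Lab monitoring for JAK-related toxicity covered reticulocyte counts, lymphocyte subsets and fasting lipids.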

rat model of asthma = conditions: inhalation dosing; cited from earlier work
[3] = Phase I plasma pharmacokinetics after single; format: in vivo, human; conditions: for Cmax: plasma; for T max: median; for AR (Cmin): Cmin Day 14/Cmin Day 1, mean; for Cmax, Day 1 / Cmin, Day 1: first dose; for AUCtau, Day14 / Cmax, Day 14 / Cmin, Day 14: steady-state
In short: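 Randomized, placebo-controlled, blinded study in healthy adults aged 18–65. Part A gave single inhaled doses of 0.15–15 mg; Part B gave 1, 3 or 10 mg q.d. or 15 mg b.i.d. for 14 days via a capsule dry-powder inhaler, each dose over 15 (±5) min. Serial plasma samples were taken from pre-dose to Day 15 (Part A) or Day 42 (Part B). Drug was assayed by HPLC-MS/MS (LLOQ 10 pg/mL). Accumulation ratio = Cmin Day 14/Cmin Day 1.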

[4] = test system: fractional exhaled nitric oxide (FeNO); conditions: patients with mild asthma, inhaled; cited from earlier work
[5] = Part A SAD, range across dose levels

## CN(CCC#N)C1CCN(C(=O)Cn2cc(NC(=O)c3cnn4cccnc34)c(-c3cc(Cl)ccc3OC(F)F)n2)CC1 [GDC‐0214]
[1]; capsule emptying, of loaded dose, 1 mg capsule
  mean emitted dose: approximately 81%
[1]; from a single capsule (1 mg)
  calculated mean dose deposited in the lungs: approximately 0.41 mg
[1]; normalized for 81mKr gas distribution, mean (CV%), listed as radiolabeled GDC‐0214
  Regional airway deposition ratio, PI (penetration index): 0.76 (30.47%)
[1]; single inhaled 1 mg radiolabeled dose, after the breath-hold, mean
  % Emitted dose, Exhaled: 0.74%
[2]; Parts A and B
  changes in laboratory parameters, ECGs, or vital signs: no clinically relevant changes
[2]; compared to placebo, GDC-0214-treated cohorts
  changes in CD4T cells, CD8T cells, or B cells: no significant changes
[2]; indicators of systemic effects of JAK1 inhibition
  changes from baseline in levels of NK cells, reticulocytes, or low-density lipoprotein cholesterol: no significant changes
Rat model of asthma
  eosinophil recruitment: suppressed
[3]; Part A SAD, 0.15 mg single inhaled dose, mean
  Cmax: 0.0702 ng/mL
[3]; Part A SAD, 0.15 mg
  T max: 0.283 h
[3]; Part A SAD, 0.5 mg single inhaled dose, mean
  Cmax: 0.301 ng/mL
[3]; Part A SAD, 0.5 mg, mean
  AUCinf: 2.458 ng·h/mL
  CL/F: 227 L/h
  T 1/2: 37.3 h
  Vz/F: 12264 L
[3]; Part A SAD, 0.5 mg
  T max: 0.267 h
[3]; Part A SAD, 1.5 mg single inhaled dose, mean
  Cmax: 0.763 ng/mL
[3]; Part A SAD, 1.5 mg, mean
  AUCinf: 7.32 ng·h/mL
  CL/F: 220 L/h
  T 1/2: 38.7 h
  Vz/F: 12620 L
[3]; Part A SAD, 1.5 mg
  T max: 0.517 h
[3]; Part A SAD, 5 mg single inhaled dose, mean
  Cmax: 2.883 ng/mL
[3]; Part A SAD, 5 mg, mean
  AUCinf: 34.727 ng·h/mL
  CL/F: 149 L/h
  T 1/2: 36.5 h
  Vz/F: 7744 L
[3]; Part A SAD, 5 mg
  T max: 0.458 h
[3]; Part A SAD, 15 mg single inhaled dose, mean
  Cmax: 7.27 ng/mL
[3]; Part A SAD, 15 mg, mean
  AUCinf: 96.038 ng·h/mL
  CL/F: 158 L/h
  T 1/2: 39.7 h
  Vz/F: 9116 L
[3]; Part A SAD, 15 mg
  T max: 0.500 h
[3]; Part A SAD, across cohorts
  dose proportionality of mean Cmax and AUC0-inf: approximately dose‐proportional
[3]; [5]
  mean CL/F: 149 to 227 L/h
  mean apparent volume of distribution (Vz/F): 7740–12,600 L
[3]; Part B MAD, 1 mg q.d. for 14 days, mean
  t 1/2: 38.5 h
[3]; Part B MAD, 1 mg q.d.
  AR (Cmin): 3.0
[3]; Part B MAD, 1 mg q.d., mean
  Cmax, Day 1: 0.581 ng/mL
  Cmin, Day 1: 0.0594 ng/mL
  AUCtau, Day1: 2910 pg·h/mL
  AUCtau, Day14: 5969 pg·h/mL
  Cmax, Day 14: 810 pg/mL
  Cmin, Day 14: 0.167 ng/mL
[3]; Part B MAD, 3 mg q.d. for 14 days, mean (N 5)
  t 1/2: 32.0 h
[3]; Part B MAD, 3 mg q.d.
  AR (Cmin): 2.79
[3]; Part B MAD, 3 mg q.d., mean
  Cmax, Day 1: 1.51 ng/mL
  Cmin, Day 1: 0.164 ng/mL
  AUCtau, Day1: 8080 pg·h/mL
  AUCtau, Day14: 15,794 pg.h/mL
  Cmax, Day 14: 2115 pg/mL
  Cmin, Day 14: 0.45 ng/mL
[3]; Part B MAD, 10 mg q.d. for 14 days, mean
  t 1/2: 40.8 h
[3]; Part B MAD, 10 mg q.d.
  AR (Cmin): 3.47
[3]; Part B MAD, 10 mg q.d., mean
  Cmax, Day 1: 3.77 ng/mL
  Cmin, Day 1: 0.517 ng/mL
  AUCtau, Day1: 21,300 pg.h/mL
  AUCtau, Day14: 52,824 pg.h/mL
  Cmax, Day 14: 5982 pg/mL
  Cmin, Day 14: 1.78 ng/mL
[3]; Part B MAD, 15 mg b.i.d. for 14 days, mean
  t 1/2: 56.9 h
[3]; Part B MAD, 15 mg b.i.d.
  AR (Cmin): 2.49
[3]; Part B MAD, 15 mg b.i.d., mean
  Cmax, Day 1: 6.08 ng/mL
  Cmin, Day 1: 2.09 ng/mL
  AUCtau, Day1: 39,500 pg.h/mL
  AUCtau, Day14: 79,907 pg.h/mL
  Cmax, Day 14: 12,423 pg/mL
  Cmin, Day 14: 5.26 ng/mL
[3]; Part B MAD, across the three q.d. cohorts
  dose proportionality of Cmax and AUCtau: approximately dose‐proportional
[3]; Part B MAD, q.d. or b.i.d. dosing
  steady-state concentrations achieved by: ≤ 6 days
[3]; after inhalation, across cohorts
  time of peak plasma concentrations post-dose: 15 to 30 min
[4]
  fractional exhaled nitric oxide (FeNO): reduced; also recorded: dose‐dependent decreases
